Entries after “also recorded” stand apart in the source; their conditions may differ.
Assays:
[1] = tested on: voltage gated sodium channel (VGSC); conditions: cited from earlier work
[2] = tested on: site 2 of the mammalian VGSC; conditions: cited from earlier work
[3] = tested on: Neuro-2a mouse neuroblastoma cells; assay: Cytotoxicity to Neuro-2a mouse neuroblastoma cells; type: cell-based
[4] = tested on: H-460 human lung adenocarcinoma cells; assay: Cytotoxicity to H-460 human lung adenocarcinoma cells; type: cell-based
[5] = tested on: brine shrimp; assay: Brine shrimp toxicity assay; type: in vivo; conditions: pure compound
[6] = tested on: voltage gated sodium channel (VGSC); assay: Sodium influx / activation of VGSC in neocortical neurons; type: cell-based; conditions: mouse neocortical neurons
Summary of the method: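 Primary neocortical neurons from embryonic day 16 Swiss-Webster mice were trypsin-dissociated, given 10 μM cytosine arabinoside on day 2, then Neurobasal/B-27 serum-free medium, and used at DIV 8–13. Cells were loaded for 1 h at 37 °C with 10 μM SBFI-AM and 0.02% Pluronic F-127, then washed in Locke's buffer. Ex 340/380 nm, em 505 nm, read every 5 s, with 60 s baseline before test compound addition. EC50 by nonlinear logistic regression.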

[7] = tested on: spontaneous Ca2+ oscillations in neocortical neurons; assay: Suppression of spontaneous Ca2+ oscillations; type: cell-based, mouse

CCC[C@@H](C)[C@H](O)[C@H](C)[C@H]1OC(=O)[C@H]([C@@H](C)O)NC(=O)[C@H](C(C)C)OC(=O)[C@H](C)[C@H](O)[C@H]([C@@H](C)CC)NC(=O)[C@@]2(C)CSC(=N2)[C@@]2(C)CSC(=N2)c2csc(n2)C[C@H](OC)[C@@H]1C [Compound 1, hoiamide A]
kind of agonism in stimulation of sodium influx in neocortical neurons [1]: partial agonist
inhibition of binding of [3H]batrachotoxin to site 2 of the mammalian VGSC [2]: inhibits the binding

CCC[C@@H](C)[C@H](O)[C@H](C)[C@H]1OC(=O)[C@H]([C@@H](C)O)NC(=O)[C@H]([C@@H](C)CC)OC(=O)[C@H](C)[C@H](O)[C@H]([C@@H](C)CC)NC(=O)[C@@]2(C)CSC(=N2)[C@@]2(C)CSC(=N2)c2csc(n2)C[C@H](OC)[C@@H]1C [Compound 2, hoiamide B]
Neuro-2a (IC50 μM) [3]: Inactive

CCC[C@@H](C)[C@H](O)[C@H](C)[C@@H](O)[C@@H](C)[C@H](Cc1nc(C2=N[C@@](C)(C3=N[C@@](C)(C(=O)N[C@H]([C@@H](O)[C@@H](C)C(=O)OCC)[C@@H](C)CC)CS3)CS2)cs1)OC [Compound 3, hoiamide C]
H-460 (IC50 μM) [4]: Inactive
Neuro-2a (IC50 μM) [3]: Inactive
LC50 in the brine shrimp toxicity assay [5]: 1300 nM
stimulated sodium influx, EC50 [6]: no significant effects; also recorded: no significant pharmacological activity
suppressed spontaneous Ca2+ oscillations, EC50 [7]: no significant effects; also recorded: no significant pharmacological activity
